Results published in ChEMBL document CHEMBL3853326, “Proteolytically Stable Foldamer Mimics of Host-Defense Peptides with Protective Activities in a Murine Model of Bacterial Infection” (J Med Chem, 2016).
≈ marks a conversion by molar mass, not a printed value. Calls of active or inactive are those of the source.

How the values were obtained:
Bacillus anthracis [1] = experiment: Bactericidal activity against germinated spore form of Bacillus anthracis 9602P assessed as colony forming units after 30 mins; format: functional; details: 0.5 h
Bacillus anthracis [2] = experiment: Time required for 50 % bactericidal activity against nonencapsulated Bacillus anthracis 9602PR at 20 ug/ml; format: functional
Bacillus anthracis [3] = experiment: Time required for 50 % bactericidal activity against encapsulated Bacillus anthracis 9602P at 20 ug/ml; format: functional
Bacillus anthracis [4] = experiment: Bactericidal activity against encapsulated Bacillus anthracis 9602P assessed as reduction in colony forming units after 30 mins; format: functional; details: 0.5 h
Bacillus anthracis [5] = experiment: Bactericidal activity against nonencapsulated Bacillus anthracis 9602PR assessed as reduction in colony forming units after 30 mins; format: functional; details: 0.5 h
Bacillus anthracis [6] = experiment: Time required for 50 % bactericidal activity against germinating spore form of Bacillus anthracis 9602P at 20 ug/ml; format: functional
[7] = Drug uptake in BALB/c mouse lungs at 20 ug/ml, administered intranasally up to 4 hrs by high resolution beta radiometric imaging analysis; format: ADME, Lung; details: in vivo, inhaled_or_intranasal
In short: (§1)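 BALB/c mice got 20 μg (5 μCi) tritiated compound intranasally. At 4, 30 and 48 h they were anaesthetised with halothane and frozen at −80 °C. Whole-body 20 μm sagittal cryosections were exposed 40 h on a high-resolution β-imager. Regional radioactivity was quantified as counts per mm2 per 40 h by image analysis.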

[8] = Selectivity index, ratio of HD100 for sheep RBC to MIC for Staphylococcus aureus ATCC 25923
[9] = Stability assessed as chymotrypsin(unknown origin)-mediated compound degradation after 24 hrs by HPLC analysis; format: ADME; details: human
[10] = Selectivity index, ratio of HD100 for sheep RBC to MIC for Escherichia coli ATCC 25922
[11] = Drug excretion in BALB/c mouse urinary bladder at 100ug, iv as bolus administration after 240 mins by liquid scintillation counting; format: ADME, organism-based; details: in vivo, 4 h
In short: (§2)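 Conscious BALB/c mice got one iv bolus of [3H]-labelled oligourea (0.5 × 10^6 cpm per 100 μg, 5.8 × 10−2 μmol) in PBS. Blood (10–20 μL) was drawn from the retro-orbital sinus at 0.6, 2, 3.5, 5.5, 8.7, 15 and 240 min and counted by liquid scintillation. PK was fitted by a two-compartment iv bolus model; n = 2 mice.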

Bacillus anthracis [12] = experiment: In vivo bactericidal activity against encapsulated Bacillus anthracis 9602P spores infected in mouse assessed as increase in time of survival at 20 ug/ml, sc administered for 15 mins to 48 hrs post infection measured for 15 days post dose; format: functional, organism-based
Bacillus anthracis [13] = experiment: Time required for 50 % bactericidal activity against nonencapsulated Bacillus anthracis 9602PR at 10 ug/ml; format: functional
[14] = Ratio of drug level in kidney cortex to muscle in BALB/c mouse at 100 ug/ml, iv after 4 hrs by high resolution beta radiometric imaging analysis; format: ADME, organism-based; details: in vivo
In short: (§3)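 BALB/c mice got 100 μg (5 μCi) tritiated compound iv in PBS. At 4, 30 and 48 h the mice were anaesthetised with halothane and frozen in isopentane/dry ice at −80 °C. Whole-body sagittal cryosections (20 μm, cut at −25 °C) were exposed 40 h on a β-imager. Counts per mm2 were read by image analysis, with a muscle-area detection threshold. Values are mean ± SD of 2–6 determinations.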

[15] = Ratio of drug level in liver to muscle in BALB/c mouse at 100 ug/ml, iv after 4 hrs by high resolution beta radiometric imaging analysis; format: ADME, organism-based; details: in vivo; in short: as §3
[16] = Primary phase half life in BALB/c mouse at 100ug, iv as bolus administration by liquid scintillation counting; format: ADME, organism-based; details: in vivo; in short: as §2
[17] = Tmax in BALB/c mouse at 100ug, iv as bolus administration by liquid scintillation counting; format: ADME, organism-based; details: in vivo; in short: as §2
Bacillus anthracis [18] = experiment: Time required for 50 % bactericidal activity against germinating spore form of Bacillus anthracis 9602P at 10 ug/ml; format: functional
Bacillus anthracis [19] = experiment: In vivo bactericidal activity against encapsulated Bacillus anthracis 9602P spores infected in mouse assessed as increase in time of survival at 20 ug/ml, administered intranasally for 15 mins to 48 hrs post infection measured for 15 days post dose; format: functional, organism-based
[20] = Drug uptake in BALB/c mouse nasopharyngeal duct at 20 ug/ml, administered intranasally at 4 hrs post dose by high resolution beta radiometric imaging analysis; format: ADME; details: in vivo, inhaled_or_intranasal; in short: as §1
[21] = Drug uptake in BALB/c mouse liver at 100 ug/ml, iv after 4 to 48 hrs by high resolution beta radiometric imaging analysis; format: ADME, organism-based; details: in vivo; in short: as §3
Bacillus anthracis [22] = experiment: Time required for 95 % bactericidal activity against encapsulated Bacillus anthracis 9602P at 10 ug/ml; format: functional
Bacillus anthracis [23] = experiment: Time required for 50 % bactericidal activity against encapsulated Bacillus anthracis 9602P at 10 ug/ml; format: functional
Bacillus anthracis [24] = experiment: Bactericidal activity against Bacillus anthracis 9602P non-germinated spores assessed as colony forming units at 10 ug/ml incubated for 30 mins followed by heating for 30 mins (reference value: 5.28 +/- 0.02 CFU); format: functional
[25] = Stability assessed as trypsin (unknown origin)-mediated compound degradation after 24 hrs by HPLC analysis; format: ADME; details: human
[26] = Drug uptake in BALB/c mouse kidney cortex at 20 ug/ml, administered intranasally after 4 to 48 hrs by high resolution beta radiometric imaging analysis relative to iv dosing; format: ADME, organism-based; details: in vivo, inhaled_or_intranasal; in short: as §1
[27] = Terminal half life in BALB/c mouse at 100ug, iv as bolus administration by liquid scintillation counting; format: ADME, organism-based; details: in vivo; in short: as §2
[28] = Cytotoxicity against mouse RAW264.7 cells assessed as reduction in cell viability after 4 hrs by MTT assay; format: toxicity; details: read-out: LC50
In short: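 RAW 264.7 murine macrophages (2 × 10^5 cells per well) were incubated with increasing compound concentrations for 4 h. Viability was read by MTT assay. The dose causing 50% cell lethality was reported as mean ± SEM, n = 3.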

[29] = Drug uptake in BALB/c mouse kidney cortex at 100 ug/ml, iv after 4 to 48 hrs by high resolution beta radiometric imaging analysis; format: ADME, organism-based; details: in vivo; in short: as §3
[30] = Drug uptake in BALB/c mouse kidney at 100ug, iv through bolus administration after 30 hrs by RP-HPLC analysis; format: ADME, organism-based; details: in vivo
In short: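 Kidneys were taken 4 and 30 h after iv tritiated compound and homogenised in 1 N HCl. Homogenates were extracted with methanol/0.1% TFA (4:1), lyophilised 48 h and resuspended in water. Samples ran on C18 RP-HPLC with UV (224, 254 nm) and radioactivity detection. Elution was 10 min isocratic at 20% B, then 20–100% B over 15 min (B: acetonitrile, 0.1% TFA).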

[31] = Plasma protein binding in CD1 mouse at 10 uM after 4 hrs by HPLC/MS/MS analysis; format: ADME, cell-free; details: read-out: PPB
In short: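 Binding was measured by equilibrium dialysis against CD-1 mouse plasma.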

[32] = Selectivity ratio of LC50 for mouse RAW 264.7 cells to ratio of EC50 for germinating spore form of Bacillus anthracis 9602P; format: ADME; details: RAW264.7 cells, read-out: Selectivity Index
[33] = Drug excretion in BALB/c mouse urine at 20 ug/ml, administered intranasally after 6 hrs by high resolution beta radiometric imaging analysis; format: ADME; details: in vivo, inhaled_or_intranasal
[34] = Stability assessed as Streptomyces griseus pronase E-mediated compound degradation after 24 hrs by HPLC analysis; format: ADME
[35] = Stability assessed as trypsin (unknown origin)-mediated compound degradation up to 3 mins by HPLC analysis; format: ADME; details: human, 0.05 h
[36] = Stability assessed as chymotrypsin(unknown origin)-mediated compound degradation up to 3 mins by HPLC analysis; format: ADME; details: human, 0.05 h
[37] = Stability assessed as Streptomyces griseus pronase E-mediated compound degradation up to 3 mins by HPLC analysis; format: ADME; details: 0.05 h
[38] = Drug uptake in BALB/c mouse kidney cortex at 100 ug, iv after 4 hrs by avidin-peroxidase/HE staining based assay; format: ADME, organism-based; details: in vivo
Bacillus anthracis [39] = experiment: Bactericidal activity against germinating spore form of Bacillus anthracis at 5 ug/ml; format: functional
[40] = Drug uptake in BALB/c mouse kidney deep medulla at 100 ug, iv after 4 hrs by avidin-peroxidase/HE staining based assay; format: ADME, organism-based; details: in vivo
[41] = Drug uptake in BALB/c mouse kidney deep medulla epithelial cells at 100 ug, iv after 4 hrs by avidin-peroxidase/HE staining based assay; format: ADME, organism-based, Epithelial cell; details: in vivo
[42] = Drug uptake in BALB/c mouse liver at 100 ug, iv after 4 hrs by avidin-peroxidase/HE staining based assay; format: ADME, organism-based; details: in vivo
[43] = Drug uptake in BALB/c mouse cortical convoluted tubule epithelial cells at 100 ug, iv after 4 hrs by avidin-peroxidase/HE staining based assay; format: ADME, organism-based, Epithelial cell; details: in vivo
[44] = Drug uptake in BALB/c mouse kupffer cells at 100 ug, iv after 4 hrs by avidin-peroxidase/HE staining based assay; format: ADME, organism-based; details: in vivo

CC(C)NC(=O)N[C@H](CNC(=O)N[C@@H](CCCCN)CNC(=O)N[C@H](CNC(=O)N[C@H](CCC(=O)N[C@@H](CCCCN)CNC(=O)N[C@H](CNC(=O)N[C@@H](CCCCN)CNC(=O)N[C@H](CCC(N)=O)C(C)C)Cc1c[nH]c2ccccc12)C(C)C)Cc1c[nH]c2ccccc12)C(C)C
EC50 (Bacillus anthracis [1]): 10 µg/mL (≈ 7.21 µM)
Time (Bacillus anthracis [2]): 45 s
Time (Bacillus anthracis [3]): 75 s
EC50 (Bacillus anthracis [4]): 7 µg/mL (≈ 5.05 µM)
EC50 (Bacillus anthracis [5]): 8.5 µg/mL (≈ 6.13 µM)
Time (Bacillus anthracis [6]): 120 s

CC(C)NC(=O)N[C@H](CNC(=O)N[C@@H](CCCCN)CNC(=O)N[C@H](CNC(=O)N[C@H](CNC(=O)N[C@@H](CCCCN)CNC(=O)N[C@H](CNC(=O)N[C@@H](CCCCN)CNC(=O)N[C@H](CCC(N)=O)C(C)C)Cc1c[nH]c2ccccc12)C(C)C)Cc1c[nH]c2ccccc12)C(C)C
Drug uptake [7]: Active
Selectivity Index [8]: 8
Stability [9]: Stable
Selectivity Index [10]: 8
Drug excretion [11]: 2%
Activity (Bacillus anthracis [12]): Active
EC50 (Bacillus anthracis [1]): 3.3 µg/mL (≈ 2.38 µM)
Time (Bacillus anthracis [13]): 35 s
Ratio [14]: 10
Ratio [15]: 10
alphat1/2 [16]: 3 min
Tmax [17]: <= 2 min
Time (Bacillus anthracis [18]): 60 s
Activity (Bacillus anthracis [19]): Active
Drug uptake [20]: Active
Drug uptake [21]: Active
Time (Bacillus anthracis [22]): <2 min
Time (Bacillus anthracis [23]): 30 s
EC50 (Bacillus anthracis [4]): 3.25 µg/mL (≈ 2.34 µM)
Activity (Bacillus anthracis [24]): 5.26 CFU
Stability [25]: Stable
Drug uptake [26]: 70%
EC50 (Bacillus anthracis [5]): 6 µg/mL (≈ 4.32 µM)
beta t1/2 [27]: 1.65 h
CC50 at 4 h [28]: 31.1 µg/mL (≈ 22.4 µM)
Drug uptake [29]: Active
Drug uptake [30]: 89%
fraction unbound at 4 h, 10 µM [31]: 0.01
selectivity ratio [32]: 9.5
Drug excretion [33]: 2%
Stability [34]: Stable

Ac-VKWVKWKV-NH2
Stability [35]: Unstable
Stability [36]: Unstable
Stability [37]: Unstable

CC(C)[C@@H](CNC(=O)N[C@@H](CCCCN)CNC(=O)N[C@H](CNC(=O)N[C@H](CNC(=O)N[C@@H](CCCCN)CNC(=O)N[C@H](CNC(=O)N[C@@H](CCCCN)CNC(=O)N[C@H](CCC(N)=O)C(C)C)Cc1c[nH]c2ccccc12)C(C)C)Cc1c[nH]c2ccccc12)NC(=O)CCCC[C@@H]1SC[C@@H]2NC(=O)N[C@@H]21
Drug uptake [38]: Active
Activity (Bacillus anthracis [39]): 64.8%
Drug uptake [40]: Active
Drug uptake [41]: Active
Drug uptake [42]: Active
Drug uptake [43]: Active
Drug uptake [44]: Active

CC(C)[C@@H](CCC(N)=O)NC(=O)NC[C@H](CCCCN)NC(=O)NC[C@H](Cc1c[nH]c2ccccc12)NC(=O)NC[C@H](CCCCN)NC(=O)NC[C@@H](NC(=O)NC[C@H](Cc1c[nH]c2ccccc12)NC(=O)NC[C@H](CCCCN)NC(=O)NC[C@@H](NC(=O)NCCSCC(=O)NCCNC(=O)CSCCNC(=O)N[C@H](CNC(=O)N[C@@H](CCCCN)CNC(=O)N[C@H](CNC(=O)N[C@H](CNC(=O)N[C@@H](CCCCN)CNC(=O)N[C@H](CNC(=O)N[C@@H](CCCCN)CNC(=O)N[C@H](CCC(N)=O)C(C)C)Cc1c[nH]c2ccccc12)C(C)C)Cc1c[nH]c2ccccc12)C(C)C)C(C)C)C(C)C
Activity (Bacillus anthracis [12]): Active
EC50 (Bacillus anthracis [1]): 0.2 µg/mL (≈ 0.0678 µM)
Activity (Bacillus anthracis [19]): Active
EC50 (Bacillus anthracis [4]): 0.5 µg/mL (≈ 0.169 µM)
